What was measured:
Canis familiaris [1] = experiment: Percentage change of the duration of action potential at 75% repolarization was measured before and after the administration at 10.0 ug/mL; format: functional, Canis lupus familiaris
Method in brief: (§1)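 Canine right-ventricular Purkinje fibers (mongrel dogs 7–11 kg, thiopental-anesthetized) superfused with Tyrode's (pH 7.5, 36 °C, gassed 95% O2/5% CO2). Compounds diluted from 1 mM water stock and added cumulatively. Readings taken 20 min after solution exchange. Result given as percent change in action potential duration.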

Canis familiaris [2] = experiment: The prolongation effect of the atrial and ventricular effective refractory period was measured before and after the administration at 0.1 mg/kg; format: functional, Canis lupus familiaris, Cardiac atrium; conditions: dose 1.0 mg/kg; in the assay text read “1.0 mg/kg” for “0.1 mg/kg”
Method in brief: (§2)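 In vivo, mongrel dogs of either sex (7–13 kg), anesthetized with pentobarbital sodium 30 mg/kg iv. Left femoral artery cannulated for arterial pressure, femoral vein for drug dosing. Effective refractory period measured before and after administration.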

Canis familiaris [3] = experiment: The percentage change of the duration of action potential at 75% repolarization was measured before and after the administration at 3.0 ug/mL; format: functional, Canis lupus familiaris; method in brief: as §1
Canis familiaris [4] = experiment: The prolongation effect of the atrial and ventricular effective refractory period was measured before and after the administration at 0.3 mg/kg; format: functional, Canis lupus familiaris, Cardiac atrium; method in brief: as §2
Canis familiaris [5] = experiment: The percentage change of the duration of action potential at 75% repolarization was measured before and after the administration at 1.0 ug/mL; format: functional, Canis lupus familiaris; method in brief: as §1
Canis familiaris [6] = experiment: The prolongation effect of the atrial and ventricular effective refractory period was measured before and after the administration at 3 mg/kg; format: functional, Canis lupus familiaris, Cardiac atrium; method in brief: as §2
Canis familiaris [7] = experiment: Concentration required for 50% inhibition of tachycardia induced by isoproterenol (0.5ug/mL, iv) in anesthetized dog; format: functional; conditions: Canis lupus familiaris, read-out: ID50 (the source's name)
Canis familiaris [8] = species: Canis familiaris; experiment: Action potential duration at 90% repolarization at 1(ug/mL) concentration; format: functional, Canis lupus familiaris
Method in brief: (§3)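 Purkinje fibers from right ventricle of mongrel dogs (7–11 kg, thiopental sodium 30 mg/kg iv), superfused in organ bath with Tyrode's solution (pH 7.5, 95% O2/5% CO2) at 36 °C. Compounds from 1 mM aqueous stock diluted in Tyrode's, given cumulatively. Data taken 20 min after each solution change. Means ± SD of seven experiments.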

Canis familiaris [9] = species: Canis familiaris; experiment: Action potential amplitude at 3(ug/mL) concentration; format: functional, Canis lupus familiaris; method in brief: as §3
Canis familiaris [10] = species: Canis familiaris; experiment: Maximum upstroke velocity of the compound at 0 (ug/mL) concentration; format: functional, Canis lupus familiaris; method in brief: as §3
Canis familiaris [11] = species: Canis familiaris; experiment: Resting membrane potential at 1 (ug/mL) concentration; format: functional; conditions: Canis lupus familiaris; method in brief: as §3
Canis familiaris [12] = species: Canis familiaris; experiment: Action potential duration at 90% repolarization at 0.1(ug/mL) concentration; format: functional, Canis lupus familiaris; method in brief: as §3
Canis familiaris [13] = species: Canis familiaris; experiment: Action potential duration at 75% repolarization at 1(ug/mL) concentration; format: functional, Canis lupus familiaris; method in brief: as §3
Canis familiaris [14] = species: Canis familiaris; experiment: Action potential amplitude at 0 (ug/mL) concentration; format: functional, Canis lupus familiaris; method in brief: as §3
Canis familiaris [15] = species: Canis familiaris; experiment: Action potential duration at 90% repolarization at 10(ug/mL) concentration; format: functional, Canis lupus familiaris; method in brief: as §3
Canis familiaris [16] = species: Canis familiaris; experiment: Action potential amplitude at 10(ug/mL) concentration; format: functional, Canis lupus familiaris; method in brief: as §3
Canis familiaris [17] = species: Canis familiaris; experiment: Action potential duration at 50% repolarization at 0.1(ug/mL) concentration; format: functional, Canis lupus familiaris; method in brief: as §3
Canis familiaris [18] = species: Canis familiaris; experiment: Action potential duration at 90% repolarization at 0.3(ug/mL) concentration; format: functional, Canis lupus familiaris; method in brief: as §3
Canis familiaris [19] = species: Canis familiaris; experiment: Resting membrane potential at 0 (ug/mL) concentration; format: functional; conditions: Canis lupus familiaris; method in brief: as §3
Canis familiaris [20] = species: Canis familiaris; experiment: Resting membrane potential at 0.1 (ug/mL) concentration; format: functional; conditions: Canis lupus familiaris; method in brief: as §3
Canis familiaris [21] = species: Canis familiaris; experiment: Action potential amplitude at 0.3(ug/mL) concentration; format: functional, Canis lupus familiaris; method in brief: as §3
Canis familiaris [22] = species: Canis familiaris; experiment: Action potential duration at 50% repolarization at 0.3(ug/mL) concentration; format: functional, Canis lupus familiaris; method in brief: as §3
Canis familiaris [23] = species: Canis familiaris; experiment: Maximum upstroke velocity of the compound at 0.3 (ug/mL) concentration; format: functional, Canis lupus familiaris; method in brief: as §3
Canis familiaris [24] = species: Canis familiaris; experiment: Action potential duration at 75% repolarization at 3(ug/mL) concentration; format: functional, Canis lupus familiaris; method in brief: as §3
Canis familiaris [25] = species: Canis familiaris; experiment: Action potential duration at 50% repolarization at 0 ug/mL concentration; format: functional, Canis lupus familiaris; method in brief: as §3
Canis familiaris [26] = species: Canis familiaris; experiment: Action potential amplitude at 1(ug/mL) concentration; format: functional, Canis lupus familiaris; method in brief: as §3
Canis familiaris [27] = species: Canis familiaris; experiment: Maximum upstroke velocity of the compound at 3 (ug/mL) concentration; format: functional, Canis lupus familiaris; method in brief: as §3
Canis familiaris [28] = species: Canis familiaris; experiment: Resting membrane potential at 10 (ug/mL) concentration; format: functional; conditions: Canis lupus familiaris; method in brief: as §3
Canis familiaris [29] = species: Canis familiaris; experiment: Action potential duration at 75% repolarization at 0.1(ug/mL) concentration; format: functional, Canis lupus familiaris; method in brief: as §3
Canis familiaris [30] = species: Canis familiaris; experiment: Maximum upstroke velocity of the compound at 0.1 (ug/mL) concentration; format: functional, Canis lupus familiaris; method in brief: as §3
Canis familiaris [31] = species: Canis familiaris; experiment: Maximum upstroke velocity of the compound at 10 (ug/mL) concentration; format: functional, Canis lupus familiaris; method in brief: as §3
Canis familiaris [32] = species: Canis familiaris; experiment: Action potential duration at 75% repolarization at 0.3(ug/mL) concentration; format: functional, Canis lupus familiaris; method in brief: as §3
Canis familiaris [33] = species: Canis familiaris; experiment: Resting membrane potential at 0.3 (ug/mL) concentration; format: functional; conditions: Canis lupus familiaris; method in brief: as §3
Canis familiaris [34] = species: Canis familiaris; experiment: Action potential duration at 50% repolarization at 1(ug/mL) concentration; format: functional, Canis lupus familiaris; method in brief: as §3
Canis familiaris [35] = species: Canis familiaris; experiment: Action potential duration at 50% repolarization at 3(ug/mL) concentration; format: functional, Canis lupus familiaris; method in brief: as §3
Canis familiaris [36] = species: Canis familiaris; experiment: Maximum upstroke velocity of the compound at 1 (ug/mL) concentration; format: functional, Canis lupus familiaris; method in brief: as §3
Canis familiaris [37] = species: Canis familiaris; experiment: Action potential duration at 75% repolarization at 10(ug/mL) concentration; format: functional, Canis lupus familiaris; method in brief: as §3
Canis familiaris [38] = species: Canis familiaris; experiment: Action potential amplitude at 0.1(ug/mL) concentration; format: functional, Canis lupus familiaris; method in brief: as §3
Canis familiaris [39] = species: Canis familiaris; experiment: Action potential duration at 90% repolarization at 0(ug/mL) concentration; format: functional, Canis lupus familiaris; method in brief: as §3
Canis familiaris [40] = species: Canis familiaris; experiment: Action potential duration at 90% repolarization at 3(ug/mL) concentration; format: functional, Canis lupus familiaris; method in brief: as §3
Canis familiaris [41] = species: Canis familiaris; experiment: Action potential duration at 75% repolarization at 0(ug/mL) concentration; format: functional, Canis lupus familiaris; method in brief: as §3
Canis familiaris [42] = species: Canis familiaris; experiment: Action potential duration at 50% repolarization at 10(ug/mL) concentration; format: functional, Canis lupus familiaris; method in brief: as §3
Canis familiaris [43] = species: Canis familiaris; experiment: Resting membrane potential at 3(ug/mL) concentration; format: functional; conditions: Canis lupus familiaris; method in brief: as §3
Canis familiaris [44] = experiment: The percentage change in the effective refractory period was measured before and after the administration at 0.1 mg/kg; format: functional, Canis lupus familiaris; conditions: dose 1.0 mg/kg; in the assay text read “1.0 mg/kg” for “0.1 mg/kg”; method in brief: as §2
Canis familiaris [45] = experiment: The prolongation effect of the atrial and ventricular effective refractory period was measured before and after the administration at 0.3 mg/kg

## Cl.Cn1c(N2CCN(CCCOc3ccc(NS(C)(=O)=O)cc3)CC2)cc(=O)n(C)c1=O
Canis familiaris [1]
  APD75: 10%
Canis familiaris [2]
  ERP: 9.3%
Canis familiaris [3]
  APD75: 3%
Canis familiaris [4]
  ERP: 7.1%
Canis familiaris [5]
  APD75: 1%
Canis familiaris [6]
  ERP: 16.4%

## CO.Cl.Cn1c(N2CCN(CCCOc3cccc([N+](=O)[O-])c3)CC2)cc(=O)n(C)c1=O
Canis familiaris [2]
  ERP: 7%
Canis familiaris [3]
  APD75: 34%
Canis familiaris [5]
  APD75: 15%

## Cl.Cn1c(N2CCN(CCCCc3ccc([N+](=O)[O-])cc3)CC2)cc(=O)n(C)c1=O
Canis familiaris [1]
  APD75: 25%
Canis familiaris [3]
  APD75: 17%

## CCO.Cn1c(NCCNCC(O)COc2ccccc2)cc(=O)n(C)c1=O (centres undefined)
Canis familiaris [1]
  APD75: 10.1%
Canis familiaris [3]
  APD75: 6.9%
Canis familiaris [7]
  ED50: 0.01 mg/kg

## Cl.Cn1c(N2CCN(CCCOc3ccc(Cl)cc3)CC2)cc(=O)n(C)c1=O
Canis familiaris [2]
  ERP: 13%
Canis familiaris [3]
  APD75: 25%
Canis familiaris [4]
  ERP: 6.3%
Canis familiaris [5]
  APD75: 14%
Canis familiaris [6]
  ERP: 24.3%

## Cn1c(NCCNCCCc2ccc([N+](=O)[O-])cc2)cc(=O)n(C)c1=O.O=C(O)C(=O)O
Canis familiaris [1]
  APD75: 16%
Canis familiaris [3]
  APD75: 12%
Canis familiaris [5]
  APD75: 9%

## Cl.Cn1c(NCCN(CCO)CCCc2ccc([N+](=O)[O-])cc2)cc(=O)n(C)c1=O
Canis familiaris [8]
  APD90: 471 ms
Canis familiaris [9]
  APA: 104 mV
Canis familiaris [10]
  Max dV/dt: 356 V s-1
Canis familiaris [11]
  RMP: -87 mV
Canis familiaris [12]
  APD90: 371 ms
Canis familiaris [13]
  APD75: 428 ms
Canis familiaris [14]
  APA: 104 mV
Canis familiaris [15]
  APD90: 584 ms
Canis familiaris [16]
  APA: 107 mV
Canis familiaris [17]
  APD50: 293 ms
Canis familiaris [18]
  APD90: 409 ms
Canis familiaris [19]
  RMP: -88 mV
Canis familiaris [20]
  RMP: -85 mV
Canis familiaris [21]
  APA: 102 mV
Canis familiaris [22]
  APD50: 315 ms
Canis familiaris [23]
  Max dV/dt: 348 V s-1
Canis familiaris [3]
  APD75: 38%
Canis familiaris [24]
  APD75: 485 ms
Canis familiaris [25]
  APD50: 266 ms
Canis familiaris [26]
  APA: 103 mV
Canis familiaris [27]
  Max dV/dt: 341 V s-1
Canis familiaris [28]
  RMP: -90 mV
Canis familiaris [29]
  APD75: 340 ms
Canis familiaris [30]
  Max dV/dt: 351 V s-1
Canis familiaris [31]
  Max dV/dt: 339 V s-1
Canis familiaris [32]
  APD75: 372 ms
Canis familiaris [33]
  RMP: -87 mV
Canis familiaris [34]
  APD50: 349 ms
Canis familiaris [35]
  APD50: 369 ms
Canis familiaris [36]
  Max dV/dt: 344 V s-1
Canis familiaris [5]
  APD75: 22%
Canis familiaris [37]
  APD75: 529 ms
Canis familiaris [38]
  APA: 101 mV
Canis familiaris [39]
  APD90: 344 ms
Canis familiaris [40]
  APD90: 533 ms
Canis familiaris [41]
  APD75: 313 ms
Canis familiaris [42]
  APD50: 386 ms
Canis familiaris [43]
  RMP: -87 mV

## Cn1c(NCCNCCCOc2ccccc2)cc(=O)n(C)c1=O
Canis familiaris [3]
  APD75: 11.9%
Canis familiaris [7]
  ED50: 0.1 mg/kg
Canis familiaris [5]
  APD75: 4%

## Cl.Cn1c(N2CCN(CCCOc3ccccc3[N+](=O)[O-])CC2)cc(=O)n(C)c1=O
Canis familiaris [1]
  APD75: 39%
Canis familiaris [44]
  ERP: 6.8%
Canis familiaris [3]
  APD75: 18%

## Cn1c(NCCNCC(O)COc2ccccc2F)cc(=O)n(C)c1=O (centres undefined)
Canis familiaris [1]
  APD75: 15.6%
Canis familiaris [3]
  APD75: 8.3%
Canis familiaris [7]
  ED50: 0.003 mg/kg
Canis familiaris [5]
  APD75: 4.1%

## CCN(CC)CCNC(=O)c1ccc(NS(C)(=O)=O)cc1 [SEMATILIDE]
Canis familiaris [3]
  APD75: 29%
Canis familiaris [5]
  APD75: 19%

## CCN(CCCc1ccc([N+](=O)[O-])cc1)CCNc1cc(=O)n(C)c(=O)n1C.Cl
Canis familiaris [3]
  APD75: 16%
Canis familiaris [5]
  APD75: 11%

## Cl.Cl.Cn1c(N2CCN(CCCOc3ccc(N)cc3)CC2)cc(=O)n(C)c1=O
Canis familiaris [3]
  APD75: 4%

## Cn1c(N2CCN(CCCc3ccc([N+](=O)[O-])cc3)CC2)cc(=O)n(C)c1=O.O=C(O)C(=O)O
Canis familiaris [1]
  APD75: 31%
Canis familiaris [3]
  APD75: 22%
Canis familiaris [45]
  ERP: 14.3%
Canis familiaris [5]
  APD75: 17%
